Activity calls are given as the source filed them. The calls are words filed in the database; no cut-off is given here.
How the values were obtained:
[1] = Octanol-water partition coefficient, logD of the compound in PBS at pH 7.4 by liquid chromatography based mass spectrometric analysis; format: physicochemical
In short: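 Shake-flask method: 3.0 mg compound dissolved in PBS-saturated n-octanol and rotated 24 h at room temperature. The octanol phase was then mixed with octanol-saturated PBS, rotated another 24 h and centrifuged. Both phases quantified by LC-MS against a standard curve, and log P = log(C octanol/C water).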

[2] = system: SW-620; assay: Cytotoxicity against human SW-620 cells incubated for 72 hrs by MTT assay; format: functional, cell-based; settings: SW-620, 72 h
In short: (§1)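 Cells seeded at 4000/well, incubated overnight, then exposed to a range of concentrations, or DMSO vehicle, for 72 h. MTT (5 mg/mL solution) added for 4 h and formazan dissolved in DMSO. Absorbance read at 570 nm, and IC50 derived from the curves. Tumor lines were grown in RPMI 1640; HUVEC, HaCaT and LO2 were grown in DMEM, each with 10% FBS at 37 °C and 5% CO2.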

[3] = system: MDA-MB-231; assay: Cytotoxicity against human MDA-MB-231 cells incubated for 72 hrs by MTT assay; format: functional, cell-based; settings: MDA-MB-231, 72 h; in short: as §1
[4] = system: HCT-116; assay: Cytotoxicity against human HCT-116 cells incubated for 72 hrs by MTT assay; format: functional, cell-based; settings: HCT-116, 72 h; in short: as §1
[5] = system: HT-29; assay: Cytotoxicity against human HT-29 cells incubated for 72 hrs by MTT assay; format: functional, cell-based; settings: HT-29, 72 h; in short: as §1
[6] = system: NCI-H460; assay: Cytotoxicity against human NCI-H460 cells incubated for 72 hrs by MTT assay; format: functional, cell-based; settings: NCI-H460, 72 h; in short: as §1
[7] = system: NCI-H1975; assay: Cytotoxicity against human NCI-H1975 cells incubated for 72 hrs by MTT assay; format: functional, cell-based; settings: NCI-H1975, 72 h; in short: as §1
[8] = Cytotoxicity against HUVEC incubated for 72 hrs by MTT assay; format: toxicity, cell-based; settings: human, HUVEC cells; in short: as §1
[9] = Cytotoxicity against human L02 cells incubated for 72 hrs by MTT assay; format: toxicity, cell-based; in short: as §1
[10] = Cytotoxicity against human HaCaT cells incubated for 72 hrs by MTT assay; format: toxicity, cell-based; in short: as §1
[11] = system: NCI-H460; assay: Down regulation of RNA polymerase II in human NCI-H460 cells measured after 48 hrs by Western blotting analysis; format: functional, cell-based
In short: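 NCI-H460 cells treated for 48 h, harvested by trypsinization and lysed on ice in NP-40 buffer (50 mmol/L Tris pH 8.0, 150 mmol/L NaCl, 1% NP-40). Protein quantified by BCA and resolved by SDS-PAGE. Blots probed for RNA Pol II (1:1000), with GAPDH as loading control, and detected by chemiluminescence.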

[12] = system: NCI-H460; assay: Induction of apoptosis in human NCI-H460 cells assessed as viable cells at 0.01 uM measured after 48 hrs by Annexin V-FITC/PI staining method (reference value: 86.4%); format: functional; settings: read-out: Activity
[13] = system: NCI-H460; assay: Induction of apoptosis in human NCI-H460 cells assessed as early apoptotic cells at 0.01 uM measured after 48 hrs by Annexin V-FITC/PI staining method (reference value: 3.46%); format: functional
[14] = system: NCI-H460; assay: Induction of apoptosis in human NCI-H460 cells assessed as late apoptotic cells at 0.01 uM measured after 48 hrs by Annexin V-FITC/PI staining method (reference value: 8.57%); format: functional
[15] = system: NCI-H460; assay: Induction of apoptosis in human NCI-H460 cells assessed as necrotic cells at 0.01 uM measured after 48 hrs by Annexin V-FITC/PI staining method (reference value: 1.59%); format: functional
[16] = system: NCI-H460; assay: Induction of apoptosis in human NCI-H460 cells assessed as viable cells at 0.1 uM measured after 48 hrs by Annexin V-FITC/PI staining method (reference value: 86.4%); format: functional; settings: read-out: Activity
[17] = system: NCI-H460; assay: Induction of apoptosis in human NCI-H460 cells assessed as early apoptotic cells at 0.1 uM measured after 48 hrs by Annexin V-FITC/PI staining method (reference value: 3.46%); format: functional
[18] = system: NCI-H460; assay: Induction of apoptosis in human NCI-H460 cells assessed as late apoptotic cells at 0.1 uM measured after 48 hrs by Annexin V-FITC/PI staining method (reference value: 8.57%); format: functional
[19] = system: NCI-H460; assay: Induction of apoptosis in human NCI-H460 cells assessed as necrotic cells at 0.1 uM measured after 48 hrs by Annexin V-FITC/PI staining method (reference value: 1.59%); format: functional
[20] = system: NCI-H460; assay: Induction of apoptosis in human NCI-H460 cells assessed as viable cells at 1 uM measured after 48 hrs by Annexin V-FITC/PI staining method (reference value: 86.4%); format: functional; settings: read-out: Activity
[21] = system: NCI-H460; assay: Induction of apoptosis in human NCI-H460 cells assessed as early apoptotic cells at 1 uM measured after 48 hrs by Annexin V-FITC/PI staining method (reference value: 3.46%); format: functional
[22] = system: NCI-H460; assay: Induction of apoptosis in human NCI-H460 cells assessed as late apoptotic cells at 1 uM measured after 48 hrs by Annexin V-FITC/PI staining method (reference value: 8.57%); format: functional
[23] = system: NCI-H460; assay: Induction of apoptosis in human NCI-H460 cells assessed as necrotic cells at 1 uM measured after 48 hrs by Annexin V-FITC/PI staining method (reference value: 1.59%); format: functional
[24] = system: NCI-H460; assay: Induction of ROS accumulation in human NCI-H460 cells measured upto 100 nM after 42 to 48 hrs by DCFH-DA staining based flow cytometric analysis; format: functional, cell-based; settings: time 42-48 hrs
In short: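 NCI-H460 cells exposed for 42 h or 48 h, then suspended in 1% BSA DPBS. DCFH-DA (from a 10 mM stock) added and incubated 30 min in the dark, followed by washing. DCF fluorescence taken from flow-cytometry histograms and expressed as percentage relative to untreated control.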

[25] = system: NCI-H460; assay: Induction of mitochondrial membrane potential loss in human NCI-H460 cells by flow cytometric analysis; format: functional, cell-based
In short: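 Treated NCI-H460 cells suspended in 1% BSA DPBS and stained with TMRE (from a 1 mM stock) for 20 min in the dark. Cells then washed and resuspended in 1% BSA DPBS. Relative TMRE fluorescence intensity taken as the readout of membrane potential.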

[26] = Stability in mouse serum measured after 8 hrs by HPLC analysis; format: ADME, cell-free
[27] = Toxicity in BALB/c nude mouse xenografted with human NCI-H1975 cells assessed as morphological change in lung at 0.2 mg/kg administered ip, qd for 2 weeks; settings: in vivo, 336 h
[28] = Toxicity in BALB/c nude mouse xenografted with human NCI-H1975 cells assessed as morphological change in heart at 0.2 mg/kg administered ip, qd for 2 weeks; settings: in vivo, 336 h
[29] = Toxicity in BALB/c nude mouse xenografted with human NCI-H1975 cells assessed as morphological change in liver at 0.2 mg/kg administered ip, qd for 2 weeks; settings: in vivo, 336 h
[30] = Toxicity in BALB/c nude mouse xenografted with human NCI-H1975 cells assessed as decreased spermatogenic cells at 0.2 mg/kg administered ip, qd for 2 weeks; settings: in vivo, 336 h
[31] = Toxicity in BALB/c nude mouse xenografted with human NCI-H1975 cells assessed as morphological change in kidney at 0.2 mg/kg administered ip, qd for 2 weeks; settings: in vivo, 336 h
[32] = Toxicity in BALB/c nude mouse xenografted with human NCI-H1975 cells assessed as irregular spermatogenic tubules at 0.2 mg/kg administered ip, qd for 2 weeks; settings: in vivo, 336 h
[33] = Toxicity in BALB/c nude mouse xenografted with human NCI-H1975 cells assessed as reduction of cytoplasmic nuclei at 0.2 mg/kg administered ip, qd for 2 weeks; settings: in vivo, 336 h
[34] = Toxicity in BALB/c nude mouse xenografted with human NCI-H1975 cells assessed as reduction of cytoplasmic vacuoles at 0.2 mg/kg administered ip, qd for 2 weeks; settings: in vivo, 336 h
[35] = system: NCI-H1975; assay: Antitumor activity against human NCI-H1975 cells xenografted in BALB/c nude mouse assessed as tumor growth inhibition at 0.2 mg/kg, ip, qd for 2 weeks relative to control; settings: NCI-H1975, 336 h, read-out: TGI
[36] = Toxicity in BALB/c nude mouse xenografted with human NCI-H1975 cells assessed as degeneration of inter tube connective tissue at 0.2 mg/kg administered ip, qd for 2 weeks; settings: in vivo, 336 h
[37] = system: NCI-H1975; assay: Antitumor activity against human NCI-H1975 cells xenografted in BALB/c nude mouse assessed as tumor growth inhibition at 15 mg/kg, ip, q3d for 2 weeks relative to control; settings: NCI-H1975, 336 h, read-out: TGI

Structure (SMILES): CC(C)[C@]12O[C@H]1[C@@H]1O[C@]13[C@]1(O[C@H]1C[C@H]1C4=C(CC[C@@]13C)C(=O)OC4)[C@@H]2O [TRIPTOLIDE]
- logD [1]: -0.56
- IC50 [2]: 163 nM
- IC50 [3]: 51 nM
- IC50 [4]: 46 nM
- IC50 [5]: 47 nM
- IC50 [6]: 14 nM
- IC50 [7]: 2 nM
- IC50 at 72 h [8]: 44 nM
- IC50 at 72 h [9]: 16 nM
- IC50 at 72 h [10]: 27 nM
- Activity [11]: Active
- viability at 0.01 µM [12]: 87.8%
- Activity [13]: 6.84%
- Activity [14]: 3.17%
- Activity [15]: 2.2%
- viability at 0.1 µM [16]: 29.5%
- Activity [17]: 42.2%
- Activity [18]: 24.4%
- Activity [19]: 3.85%
- viability at 1 µM [20]: 25.1%
- Activity [21]: 56.8%
- Activity [22]: 5.7%
- Activity [23]: 2.34%
- Activity [24]: Active
- Activity [25]: Active
- Stability [26]: Unstable
- Activity [27]: Non-Toxic
- Activity [28]: Non-Toxic
- Activity [29]: Non-Toxic
- Activity [30]: Toxic
- Activity [31]: Non-Toxic
- Activity [32]: Toxic
- Activity [33]: Toxic
- Activity [34]: Toxic
- inhibition in vivo at 0.2 mg/kg [35]: 28.6%
- Activity [36]: Toxic

Structure (SMILES): CC(C)[C@]12O[C@H]1[C@@H]1O[C@]13[C@]1(O[C@H]1C[C@H]1C4=C(CC[C@@]13C)C(=O)OC4)[C@@H]2OC(=O)CCC(=O)O[C@H]1O[C@H](CO)[C@@H](O)[C@H](O)[C@H]1O
- IC50 [2]: 3860 nM
- IC50 [3]: 4420 nM
- IC50 [4]: 1900 nM
- IC50 [5]: 5370 nM
- IC50 [6]: 4080 nM
- IC50 [7]: 3420 nM
- IC50 at 72 h [8]: 5680 nM
- IC50 at 72 h [9]: 2150 nM
- IC50 at 72 h [10]: 4300 nM

Structure (SMILES): CC(C)[C@]12O[C@H]1[C@@H]1O[C@]13[C@]1(O[C@H]1C[C@H]1C4=C(CC[C@@]13C)C(=O)OC4)[C@@H]2OC(=O)CCC(=O)O[C@H]1[C@H](O)[C@@H](O)C(O)O[C@@H]1CO (stereo partly specified)
- logD [1]: -0.331
- IC50 [2]: 11000 nM
- IC50 [3]: 5610 nM
- IC50 [4]: 4470 nM
- IC50 [5]: 4080 nM
- IC50 [6]: 3060 nM
- IC50 [7]: 2510 nM
- IC50 at 72 h [8]: 2360 nM
- IC50 at 72 h [9]: 1800 nM
- IC50 at 72 h [10]: 4750 nM

Structure (SMILES): CC(=O)O[C@H]1C(=O)[C@@]2(C)[C@H]([C@H](OC(=O)c3ccccc3)[C@]3(O)C[C@H](OC(=O)[C@H](O)[C@@H](NC(=O)c4ccccc4)c4ccccc4)C(C)=C1C3(C)C)[C@]1(OC(C)=O)CO[C@@H]1C[C@@H]2O [PACLITAXEL]
- inhibition in vivo at 15 mg/kg [37]: 56.9%

From ChEMBL document CHEMBL5104115, “Design, synthesis of novel triptolide-glucose conjugates targeting glucose Transporter-1 and their selective antitumor effect” (Eur J Med Chem, 2022)
